MrgX1 antag: human MrgX1 receptor antagonism, primary screen; Q96LB2; MRGX1-HEK293 calcium flux, Fluo-4, BAM8-22 antagonism; stronger effect = lower value; B-score at 10 µM; 1.3% of 310,000 active; AID 588676;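 active = calcium-response B-score plate-corrected more than 3 library SD below zero, starting fluorescence within 5 deviations, no agonist response on first addition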;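 note: peak minus trough fluorescence over baseline after final BAM8-22 challenge near maximal dose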
Target sequence (Q96LB2 whole entry, looked up): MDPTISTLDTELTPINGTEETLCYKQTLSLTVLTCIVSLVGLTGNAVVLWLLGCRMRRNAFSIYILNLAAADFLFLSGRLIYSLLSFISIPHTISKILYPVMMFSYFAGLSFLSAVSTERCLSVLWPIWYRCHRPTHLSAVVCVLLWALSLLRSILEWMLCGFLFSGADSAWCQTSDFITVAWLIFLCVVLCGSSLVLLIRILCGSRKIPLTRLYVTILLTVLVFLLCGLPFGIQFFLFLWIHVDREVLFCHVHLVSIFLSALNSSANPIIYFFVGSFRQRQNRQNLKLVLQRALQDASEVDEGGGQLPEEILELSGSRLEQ
RGS4 block: inhibitors of human RGS4; P49798; HEK293 M3R/RGS4 inducible, Fluo-4 calcium flux; stronger effect = higher value; triggered by carbachol at its EC20; B-score at 10 µM; 0.45% of 310,000 active; AID 463165;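 active = B-score, a plate-corrected calcium signal, over three deviations above library mean, with baseline fluorescence within five deviations of library mean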;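 note: RGS4 expression induced by doxycycline in cells with stable M3 receptor; B-score is computed from the integrated fluorescence ratio over baseline after carbachol; higher B-score means a larger calcium signal and so more RGS4 inhibition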
Target sequence (P49798 whole entry, looked up): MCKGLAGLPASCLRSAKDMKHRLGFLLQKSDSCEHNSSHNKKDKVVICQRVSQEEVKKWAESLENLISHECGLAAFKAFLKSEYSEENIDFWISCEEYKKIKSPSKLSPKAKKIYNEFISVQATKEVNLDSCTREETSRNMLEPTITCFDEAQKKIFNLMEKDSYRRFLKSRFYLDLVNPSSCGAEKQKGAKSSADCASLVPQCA
RGS4 pot: RGS4 potentiation or activation. HEK293 M3R/inducible RGS4, carbachol calcium flux Fluo4; stronger effect = lower value. B-score at 10 µM. 0.92% of 310,000 active. AID 463111;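 active = B-score of the integrated calcium signal more than 4 SD below the library mean, with starting fluorescence not abnormally high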;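 note: negative B-score means reduced calcium response which marks RGS4 activation or potentiation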
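Test system: HEK293 cells with stable M3R and inducible RGS4; also added: carbachol at ECmax as muscarinic agonist stimulus; schedule: dye loading 30 min 37 °C, buffer rest 30 min RT; technique: kinetic calcium fluorescence imaging with Fluo4-AM dye, 2 µM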
MrgX1 PAM: allosterically activates human MrgX1 receptor signaling; MrgX1-HEK293, Fluo-4 calcium flux, FDSS; stronger effect = higher value; AID 588675; B-score at 10 µM; 0.63% of 310,000 active;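 active = plate-corrected calcium response at least 3 library SD above typical, normal starting fluorescence, not activating the receptor alone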;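 note: compound read alongside a low EC10 to EC30 dose of BAM8-22 agonist; peak minus trough fluorescence over baseline measured at the second addition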
MrgX1 agonist: human MrgX1 receptor agonism, primary screen | Q96LB2 | MrgX1-HEK293 cells, Fluo-4 calcium fluorescence, agonist mode; stronger effect = higher value | B-score at 10 µM | 0.44% of 310,000 active;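 active = calcium response B-score plate-corrected fluorescence ratio at least 3 library SD, with starting fluorescence B-score inside 5 SD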
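Material: HEK293 cells stably expressing human MrgX1 receptor | Quantity: 15,000 cells per well | Times: Cells plated overnight, dye loaded 0.5 h 37 °C, 0.5 h room temperature | Measured by: Kinetic Fluo-4 NW fluorescence of intracellular calcium | Control set: Positive and negative controls per plate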
Hits are given with their value; – = inactive; · = no result shown. Only some compounds are listed: those with a hit (about 3.5% of all), similar ones and a draw of the others.

SMILES | MrgX1 antag | RGS4 block | RGS4 pot | MrgX1 PAM | MrgX1 agonist
O=c1[nH]cnc2c1ncn2[C@@H]1O[C@H](CO)[C@@H](O)[C@H]1O | – | – | – | – | –
Cc1sc2ncnc(OCC(=O)N3CCN(S(=O)(=O)c4ccccc4)CC3)c2c1C | – | – | – | – | –
Cc1cc(Cl)c(S(=O)(=O)N/N=C/c2ccc3c(c2)OCO3)c(Cl)c1 | – | – | -8.2 | – | –
O=c1oc2ccccc2nc1/C=C(O)/C=C\c1ccccc1 | – | – | – | 8.6 | –
N=C1/C(=C\c2ccc(SCc3ccccc3)o2)C(=O)N=C2SC=NN12 | – | – | – | 8.7 | –
COc1ccc(-c2cc(C3CC3)nc(N)c2C#N)cc1 | – | – | – | – | –
CC1CCN(CCCCOc2ccc([N+](=O)[O-])cc2)CC1 | – | – | -7.3 | – | –
CCc1cc(=O)oc2cc(OC(=O)CN3C(=O)NC4(CCCC4)C3=O)ccc12 | -6.9 | – | – | – | –
c1ccc(COc2ccc(CNCc3cccs3)cc2)cc1 | – | – | -8.3 | – | –
COc1cc([N+](=O)[O-])cc(/C=N/NC(=O)c2cc(-c3ccccc3)nc3ccccc23)c1O | – | – | – | 10 | –
O=C(C1CC1)N(Cc1ccco1)c1nc(-c2ccccc2)cs1 | – | – | – | – | –
O=[N+]([O-])c1ccc(S(=O)(=O)Nc2ccc(-c3ccc(N4CCCC4)nn3)cc2)cc1 | – | – | – | 6.69 | –
Cc1nnc(N2C(=O)C(O)=C(C(=O)c3ccco3)C2c2ccc(C(C)(C)C)cc2)s1 (configuration not stated) | – | – | – | – | 27
O=C(NCC1CCCO1)c1cc2c([nH]c3ccccc32)c(-c2cccc(Cl)c2)n1 (configuration not stated) | – | – | -9.2 | – | –
Cc1onc(-c2ccccc2)c1C(=O)NNC(=S)NC(=O)/C=C/c1cccs1 | – | – | – | – | 58
Cc1ccc(C)c(C(=O)CCC(=O)N2CCN(c3ncccn3)CC2)c1 | – | – | – | – | –
C(=N\N(Cc1ccccc1)c1ccccc1)/c1cccnc1 | – | – | -7.86 | – | –
Cc1nn(-c2ccccc2)c(C)c1NC(=O)COC(=O)c1ccc(Cl)c(N)c1 | – | – | -7 | – | –
Cc1[nH]c2ccccc2c1/C=N/NC(=O)c1cccc(S(=O)(=O)Nc2cccc(C(F)(F)F)c2)c1 | – | – | – | – | –
N#Cc1c(-c2ccccc2)cc(-c2ccccc2)[nH]c1=O | – | – | – | – | –
CCC1Oc2ccccc2N(CC(=O)NCCCN2CCN(Cc3ccccc3)CC2)C1=O (configuration not stated) | -5.3 | – | – | – | –
COCCn1c(-c2ccc(-c3ccc([N+](=O)[O-])cc3Br)o2)nc2c1c(=O)[nH]c(=O)n2CC(C)C | -6.2 | – | – | – | –
CCN(CC)CCN(C(=O)c1ccc2c(c1)CCCC2)c1nc2ccc(C)cc2s1 | – | – | – | – | –
O=C1O/C(=C\c2ccccc2)c2ccccc21 | – | – | – | – | –
CC(C)CC(=O)NC1(C(F)(F)F)C(=O)Nc2c1c(=O)[nH]c(=O)n2Cc1ccco1 (configuration not stated) | – | – | – | – | –
SMILES | MrgX1 antag | RGS4 block | RGS4 pot | MrgX1 PAM | MrgX1 agonist
COCCNC(=O)COC(=O)c1cccnc1SC | – | – | – | – | –
Cn1cccc1CC(=O)N/N=C/c1ccc(C(C)(C)C)cc1 | – | – | – | – | –
COc1ccc(CNC(=O)Cn2cc(C(F)(F)F)ccc2=O)cc1OC | – | – | – | – | –
Cn1c(-c2c(N)n(CCc3ccccc3)c3nc4ccccc4nc23)nc2ccccc21 | – | – | – | – | 29.4
O=C(Cn1c(=O)n(-c2ccccc2)c(=O)c2oc3ccccc3c21)Nc1ccccc1 | – | – | – | – | –
O=C(NCC1CCCO1)c1nn2c(C(F)(F)F)cc(-c3cc(Br)cs3)nc2c1Br (configuration not stated) | – | – | – | – | 33
O=c1[nH]c2ccc(NC(=S)NC3CCCCC3)cc2[nH]1 | – | – | – | – | –
C=CCNC(=S)NNC(=O)C(CC(C)C)CC(C)O (configuration not stated) | – | – | – | – | –
CCn1c(C)cc(/C=C2/SC(=S)N(CC(=O)O)C2=O)c1C | – | – | – | 17 | –
O=C(CS(=O)(=O)c1ccccc1)c1cc2cc(F)ccc2oc1=O | – | – | – | – | 61
N=C1/C(=C\c2ccc(OC(=O)c3ccccc3)cc2)C(=O)N=C2SC(N3CCOCC3)=NN12 | -7.87 | – | – | – | –
CC(=O)Nc1ccc(OCCOc2ccc(/C=C3\C(=N)N4N=C(C)SC4=NC3=O)cc2)cc1 | – | – | – | 9.47 | –
O=c1ccn([C@H]2C[C@H](O)[C@@H](CO)O2)c(=O)[nH]1 | -6.84 | – | – | – | –
COc1cccc(-c2c(C(=O)N/N=C(\C)c3ccco3)nnn2-c2nonc2N)c1 | – | – | – | – | –
Cc1ccc(CSCC(=O)Nc2ccc3c(c2)OCO3)cc1 | – | – | – | – | –
CCOC(=O)c1sc(N(Cc2ccccc2)C(=O)CCl)nc1C | – | – | – | – | –
OC(CC#CCN1CCCCC1)(c1ccccc1)c1ccccc1 | – | – | -7.5 | – | –
NC(=O)CSc1nnc(COc2ccc3ccccc3c2)o1 | – | – | – | – | –
O=C(N/N=C/c1ccccn1)c1cccc(NC(=O)c2ccccc2Cl)c1 | – | – | – | – | –
O=C1c2cccnc2C(=O)N1c1ccccc1-c1ccccc1 | – | – | – | – | –
COc1ccccc1NC(=O)CCC(=O)N(Cc1ccc(OC)c(OC)c1)c1nccs1 | -7.38 | – | – | – | –
CC(C)c1ccc(C2C3CSCC=C3C(C#N)=C(N)C2(C#N)C#N)cc1 (configuration not stated) | – | – | -8.7 | – | –
Cc1cccn2c(=O)c3cc(C(=O)NCCc4ccccc4)c(=N)n(Cc4ccco4)c3nc12 | – | – | -8.6 | – | –
COc1ccc(CCNC(=O)c2ccc(-c3cccc([N+](=O)[O-])c3)o2)cc1OC | – | – | – | – | –
CCCCCCCN1N=C(C)C(C(=O)c2ccccc2)C1=O (configuration not stated) | – | – | – | – | –
CCOC(=O)c1c(N2C(=O)Nc3ccccc3N2O)sc2c1CCCC2 | – | – | – | – | 37.5
Cc1ccc(S(=O)(=O)NC(C)C(=O)NC2CCCCCC2)cc1 (configuration not stated) | – | – | -7.2 | – | –
O=C(c1ccc(N2CCCCC2)c([N+](=O)[O-])c1)N(Cc1ccccc1)c1ccccn1 | – | – | – | – | –
C/C(=N/NC(=O)c1ccccc1O)c1ccc(N2C(=O)C3CCCCC3C2=O)cc1 (configuration not stated) | -8 | – | – | – | –
